Experimental data reported in PMC3417756 (Bioorganic & medicinal chemistry, 2012).

Key:
[1] = MTT cytotoxicity assay in murine macrophage cells; type: cell-based; details: mouse, RAW 264.7 murine macrophage cells
iNOS = assay: qPCR of LPS-induced iNOS expression in RAW264.7 cells; type: cell-based, mouse; details: concentrations up to 10 μM; data not shown
How it was run: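 RAW264.7 cells were co-treated with LPS (100 ng/mL) and compound at 0.01–10 μM. Total RNA (0.5 μg) was DNase I-treated and reverse transcribed, and cDNAs were pooled per condition. SYBR Green real-time PCR array was normalised to GAPDH. Data come from three independent experiments and were compared by one-way ANOVA (p<0.05).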

RAW 264.7 cells = assay: MTT cytotoxicity assay in murine macrophage cells; type: cell-based
phosphorylation of IκBα = assay: Western blot analysis of phosphorylation of IκBα in RAW264.7 cells; type: cell-based, mouse; details: increasing concentrations, in the presence of LPS, 4 hr
How it was run: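 Cells were grown to near confluency and dosed with LPS plus compound at 37 °C. Lysates were made in SDS/2-mercaptoethanol loading buffer, sonicated 15 s and heated at 99.9 °C for 5 min. Proteins were run on 4–15% polyacrylamide SDS gels and transferred to membrane, which was blocked with 5% milk for 1 h. Probes were anti-phospho-IκB and anti-IκB (1:1000) with HRP secondary (1:3000, 1 h, room temperature), detected by chemiluminescence on X-ray film; β-actin served as control.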

NF-κB = assay: LPS-induced NF-κB luciferase reporter assay in RAW264.7 cells; type: cell-based; details: Mus musculus, RAW264.7, read-out: inhibition of NF-κB
How it was run: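 RAW264.7 cells stably transfected with an NF-κB luciferase reporter were seeded at 5 × 10^4 cells per well in 96-well plates. After 24 h recovery, cells were exposed to test compound plus LPS (100 ng/mL) for 18 h. Lysates were mixed with luciferase assay reagent and luminescence was read. IC50 is given as mean ± SE, n = 3.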

[2] = test system: nitric oxide (NO) production; assay: Griess assay of LPS stimulated nitric oxide production in RAW264.7 cells; type: cell-based, murine; details: concentrations up to 10 μM
How it was run: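 RAW264.7 cells were plated in RPMI1640 and held 24 h at 37 °C. Medium was replaced, then compound and E. coli 055:B5 LPS were added. Culture supernatant was reacted with Griess reagent (0.5% sulfanilamide, 0.05% N-1-naphthylethylenediamine dihydrochloride, 2.5% H3PO4) for 30 min at room temperature in the dark. Absorbance was read at 530 nm and converted to nitrite using a sodium nitrite standard curve.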

HCT-116 cells = assay: Human colon tumor HCT-116 cytotoxicity assay; type: cell-based; details: HCT-116, read-out: IC50 HCT-116

| Compound | IC50 at 18 h [1] [µM] | effect on iNOS expression (iNOS) | cytotoxicity to RAW 264.7 macrophage immune cells (in words) (RAW 264.7 cells) | IκBα phosphorylation (phosphorylation of IκBα) | IC50 (NF-κB) [µM] | inhibition of LPS stimulated NO production [2] | IC50 (HCT-116 cells) [µM] |
| --- | --- | --- | --- | --- | --- | --- | --- |
| CCC(C)/C=C/[C@@H](O)[C@H](O)[C@@H](O)[C@@H](OC)C(=O)N[C@H]1CCCCNC1=O (stereo partly shown) [compound 13, bengamide E’] | > 50 |  |  |  |  |  |  |
| CCCCCCCCCCCCCC(=O)O[C@H]1CC[C@H](NC(=O)[C@H](OC)[C@H](O)[C@@H](O)[C@H](O)/C=C/C(C)C)C(=O)N(C)C1 [compound 7, bengamide B] | > 50 | Neither 6 nor 7 showed NO inhibition activity or an effect on iNOS expression | without cytotoxicity | clear decrease in the levels of observed IκBα phosphorylation | 0.09 | Neither 6 nor 7 showed NO inhibition activity |  |
| CC1=C(O)C(=O)C=C2C1=CC=C1[C@@]2(C)CC[C@@]2(C)[C@@H]3C[C@](C)(C(=O)O)CC[C@]3(C)CC[C@]12C [compound 5, celastrol, reference compound] | > 50 |  |  |  |  |  |  |
| CCCCCCCCCCCCCC(=O)O[C@H]1CC[C@H](NC(=O)[C@H](OC)[C@H](O)[C@@H](O)[C@H](O)/C=C/C(C)C)C(=O)NC1 [compound 6, bengamide A] | > 50 | Neither 6 nor 7 showed NO inhibition activity or an effect on iNOS expression | without cytotoxicity | clear decrease in the levels of observed IκBα phosphorylation | 0.08 | Neither 6 nor 7 showed NO inhibition activity |  |
| CCC(C)/C=C/[C@@H](O)[C@H](O)[C@@H](O)[C@@H](OC)C(=O)N[C@H]1CCCCN(C)C1=O (stereo partly shown) [compound 14, bengamide F’] | > 50 |  |  |  |  |  | 5.1 |
| CO[C@@H](C(=O)N[C@H]1CC[C@@H](OC(=O)C2CCCCC2)CN(C)C1=O)[C@H](O)[C@@H](O)[C@H](O)/C=C/C(C)(C)C [compound 12, LAF 389, reference compound] | > 50 |  |  |  |  |  |  |
| CO[C@@H](C(=O)N[C@H]1CCCCNC1=O)[C@H](O)[C@@H](O)[C@H](O)/C=C/C(C)C [compound 8, bengamide E] | > 50 |  |  | clear decrease in the levels of observed IκBα phosphorylation |  |  |  |
